Source: ChEMBL document CHEMBL3992564, “Design and synthesis of novel, potent and selective hypoxanthine analogs as adenosine A1 receptor antagonists and their biological evaluation” (Bioorg Med Chem, 2017)
Active and inactive are the calls of the source. The calls are words filed in the database; no cut-off is given here.

Key:
Adenosine receptor A1 [1] = target: T1, Adenosine receptor A1 (Homo sapiens, UniProt P30542); assay: Displacement of [3H]DPCPX from human adenosine A1 receptor expressed in HEK293 cell membranes after 90 mins
T1 sequence (P30542 whole entry): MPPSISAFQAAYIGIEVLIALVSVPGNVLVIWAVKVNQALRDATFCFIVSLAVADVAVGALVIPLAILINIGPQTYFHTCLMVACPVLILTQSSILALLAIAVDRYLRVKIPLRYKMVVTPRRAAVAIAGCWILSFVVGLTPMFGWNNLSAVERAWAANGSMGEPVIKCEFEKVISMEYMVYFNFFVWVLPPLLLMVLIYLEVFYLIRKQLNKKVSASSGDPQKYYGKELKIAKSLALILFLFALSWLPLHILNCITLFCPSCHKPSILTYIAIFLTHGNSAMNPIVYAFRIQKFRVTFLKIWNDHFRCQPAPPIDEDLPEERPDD

[2] = target: T2, Adenosine receptor A3 (Homo sapiens) (UniProt P0DMS8); assay: Displacement of [3H]HEMADO from human adenosine A3 receptor expressed in HEK293 cell membranes at 1 uM after 90 mins relative to control
T2 sequence (whole entry): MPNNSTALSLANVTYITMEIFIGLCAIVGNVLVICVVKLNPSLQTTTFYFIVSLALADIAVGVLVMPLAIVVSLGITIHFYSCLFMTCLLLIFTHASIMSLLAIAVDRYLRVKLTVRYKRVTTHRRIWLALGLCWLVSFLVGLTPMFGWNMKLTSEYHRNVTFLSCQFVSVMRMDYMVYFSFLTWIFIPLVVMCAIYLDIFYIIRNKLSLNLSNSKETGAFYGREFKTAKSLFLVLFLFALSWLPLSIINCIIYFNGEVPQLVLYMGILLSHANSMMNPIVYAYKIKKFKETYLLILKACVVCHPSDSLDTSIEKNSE
Outline: (§1)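 Membranes from HEK-293 cells stably transfected with human receptor, pre-treated with adenosine deaminase. Radioligands: 1 nM [3H]DPCPX (A1), 1 nM [3H]ZM241385 (A2A), 1.6 nM [3H]MRS-1754 (A2B), 2 nM [3H]HEMADO (A3). Buffers: Tris pH 7.4 (A1, A2A, A3) or pH 6.5 (A2B), with ADA. Incubated 90 min at room temperature, then filtered. Nonspecific binding defined with 100 µM NECA. Ki from 8 concentrations run in triplicate.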

[3] = target: T3, Adenosine receptor A2b (Homo sapiens) (UniProt P29275); assay: Displacement of [3H]MRS-1754 from human adenosine A2B receptor expressed in HEK293 cell membranes at 1 uM after 90 mins relative to control; outline: as §1
T3 sequence (whole entry): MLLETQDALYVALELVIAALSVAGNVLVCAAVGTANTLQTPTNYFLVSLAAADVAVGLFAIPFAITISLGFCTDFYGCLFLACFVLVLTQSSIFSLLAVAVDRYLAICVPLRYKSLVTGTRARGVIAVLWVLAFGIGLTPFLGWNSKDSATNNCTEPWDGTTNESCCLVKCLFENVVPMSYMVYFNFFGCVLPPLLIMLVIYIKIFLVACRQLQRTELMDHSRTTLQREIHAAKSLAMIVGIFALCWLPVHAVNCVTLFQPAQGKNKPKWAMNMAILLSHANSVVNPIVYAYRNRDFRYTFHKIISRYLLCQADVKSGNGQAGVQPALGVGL

Adenosine receptor A2a = Adenosine receptor A2a (Homo sapiens, UniProt P29274); assay: Displacement of [3H]ZM241385 from human adenosine A2A receptor expressed in HEK293 cell membranes at 1 uM after 90 mins relative to control; outline: as §1
Adenosine receptor A1 [4] = target: T1, Adenosine receptor A1; assay: Antagonist activity at human adenosine A1 receptor expressed in HEK293 cells assessed as reduction in CPA-mediated inhibition of forskolin-stimulated cAMP level preincubated for 15 mins followed by CPA treatment for 15 mins and subsequent addition of forskolin measured after 30 mins by HTRF assay; assay type: functional, cell-based
[5] = target: T4, Adenosine receptor A1 (Homo sapiens) (UniProt P30542); assay: Displacement of [3H]DPCPX from human adenosine A1 receptor expressed in HEK293 cell membranes at 1 uM after 90 mins relative to control; outline: as §1
T4 sequence (whole entry): T1 sequence (P30542 whole entry)

[6] = Metabolic stability in human liver microsomes assessed as parent compound remaining measured after 30 mins in presence of NADPH; assay type: ADME, microsome; conditions: read-out: Stability
Liver [7] = assay: Metabolic stability in human liver microsomes assessed as metabolic rate measured after 30 mins in presence of NADPH; assay type: ADME, microsome; conditions: 0.5 h
[8] = Metabolic stability in rat liver microsomes assessed as parent compound remaining measured after 30 mins in presence of NADPH; assay type: ADME, microsome; conditions: read-out: Stability
Liver [9] = assay: Metabolic stability in rat liver microsomes assessed as metabolic rate measured after 30 mins in presence of NADPH; assay type: ADME, microsome; conditions: 0.5 h
[10] = target: T4, Adenosine receptor A1 (Homo sapiens); assay: Antagonist activity at human adenosine A1 receptor expressed in HEK293 cells assessed as reduction in CPA-mediated inhibition of forskolin-stimulated cAMP level at 30 uM preincubated for 15 mins followed by CPA treatment for 15 mins and subsequent addition of forskolin measured after 30 mins by HTRF assay relative to control; assay type: functional, cell-based
Outline: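 Overnight HEK-A1 or HEK-A2B cultures were treated with 1 U/mL ADA for 90 min at 37°C. Compound was added for 15 min, then agonist for 15 min (1 nM CPA for A1; 70 nM NECA for A2B) at room temperature in incomplete DMEM with ADA. Rolipram (20 µM) was included for A1 only. cAMP was read by HTRF.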

Adenosine receptor A3 = target: T5, Adenosine receptor A3 (Homo sapiens, UniProt P0DMS8); assay: Displacement of [3H]HEMADO from human adenosine A3 receptor expressed in HEK293 cell membranes after 90 mins; outline: as §1
T5 sequence (P0DMS8 whole entry): T2 sequence (whole entry)

Adenosine receptor A2a, sequence (P29274 whole entry): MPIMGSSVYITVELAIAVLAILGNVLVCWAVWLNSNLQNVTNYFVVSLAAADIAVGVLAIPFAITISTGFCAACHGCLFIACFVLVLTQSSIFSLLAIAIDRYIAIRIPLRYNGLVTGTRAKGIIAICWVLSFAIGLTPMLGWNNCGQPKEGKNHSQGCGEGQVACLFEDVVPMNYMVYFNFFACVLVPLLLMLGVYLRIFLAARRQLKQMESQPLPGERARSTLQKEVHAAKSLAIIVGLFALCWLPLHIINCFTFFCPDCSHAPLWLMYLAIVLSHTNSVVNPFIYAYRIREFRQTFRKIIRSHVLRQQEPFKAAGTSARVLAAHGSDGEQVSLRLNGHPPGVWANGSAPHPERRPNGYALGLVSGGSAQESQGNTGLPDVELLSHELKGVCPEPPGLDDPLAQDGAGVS

Row | SMILES | Ki (Adenosine receptor A1 [1]) [nM] | inhibition [2] [%] | inhibition [3] [%] | inhibition (Adenosine receptor A2a) [%] | also measured
1 | CCCn1c(Oc2ccc(S(N)(=O)=O)cc2)nc2nc(C3CCCC3)[nH]c2c1=O | > 1000 | – | – | – | –
2 | CCCn1c(O[C@H]2CCOC2)nc2nc(C3CCCC3)[nH]c2c1=O | 85 | – | – | – | –
3 | CCCn1c(Nc2ccc(F)cc2)nc2nc(C3CCCC3)[nH]c2c1=O | > 1000 | 24 | 6 | 0 | –
4 | CCCn1c(Nc2ccccc2)nc2nc(C3CCCC3)[nH]c2c1=O | > 1000 | – | – | – | –
5 | CCCn1c(Oc2cccc(CC(=O)O)c2)nc2nc(C3CCCC3)[nH]c2c1=O | > 1000 | – | – | – | –
6 | CCCn1c(Oc2ccc(C(N)=O)cc2)nc2nc(C3CCCC3)[nH]c2c1=O | > 1000 | – | – | – | –
7 | CCCn1c(Oc2cc(C)ccn2)nc2nc(C3CCCC3)[nH]c2c1=O | > 1000 | – | – | – | –
8 | CCCn1c(-c2cccc(C(F)(F)F)c2)nc2nc(C3CCCC3)[nH]c2c1=O | – | 0 | 14 | 0 | Ki (Adenosine receptor A1 [4]): 12 nM; inhibition [5]: 100%
9 | CCCn1c(Oc2ccc(C)nc2)nc2nc(C3CCCC3)[nH]c2c1=O | 630 | – | – | – | –
10 | C[C@]12CC[C@H]3[C@@H](CCC4=CC(=O)CC[C@@]43C)[C@@H]1CC[C@@H]2O [TESTOSTERONE] | – | – | – | – | remaining at 0.5 h [6]: 84%; Drug metabolism (Liver [7]): 0.05 nmol/min/mg; remaining at 0.5 h [8]: 2%; Drug metabolism (Liver [9]): > 1.52 nmol/min/mg
11 | CCCn1c(O[C@@H]2CCOC2)nc2nc(C3CCCC3)[nH]c2c1=O | 50 | – | – | – | –
12 | CCCn1c(NCC(=O)O)nc2nc(C3CCCC3)[nH]c2c1=O | – | 0 | 9 | 0 | inhibition [5]: 72%
13 | CCCn1c(Oc2cccc(O)c2)nc2nc(C3CCCC3)[nH]c2c1=O | 10.5 | 69 | 53 | 81 | –
14 | CCCn1c(OC2CCCC2)nc2nc(C3CCCC3)[nH]c2c1=O | 14 | 79 | 92 | 85 | Ki (Adenosine receptor A1 [4]): 13 nM
15 | CCCn1c(Oc2ccc3[nH]ccc3c2)nc2nc(C3CCCC3)[nH]c2c1=O | 36 | 34 | 0 | 0 | –
16 | CCCn1c(-c2cccc(C(=O)O)c2)nc2nc(C3CCCC3)[nH]c2c1=O | – | – | – | – | inhibition [10]: < 50%; inhibition [5]: inactive
17 | CCCn1c(OC2CCOCC2)nc2nc(C3CCCC3)[nH]c2c1=O | 20 | 0 | 56 | 82 | Ki (Adenosine receptor A1 [4]): 12 nM
18 | CCCn1c(-c2cccc(C(N)=O)c2)nc2nc(C3CCCC3)[nH]c2c1=O | > 1000 | – | – | – | –

Row | SMILES | Ki (Adenosine receptor A1 [1]) [nM] | inhibition [2] [%] | inhibition [3] [%] | inhibition (Adenosine receptor A2a) [%] | also measured
19 | CCCn1c(NCc2ccc(C(F)(F)F)cc2)nc2nc(C3CCCC3)[nH]c2c1=O | 23 | 23 | 0 | 0 | –
20 | CCCn1c(-c2cccc(O)c2)nc2nc(C3CCCC3)[nH]c2c1=O | 1 | – | 100 | 74 | Ki (Adenosine receptor A1 [4]): 0.2 nM
21 | CCCn1c(NCc2ccc(C)cc2)nc2nc(C3CCCC3)[nH]c2c1=O | 27 | 24 | 6 | 0 | –
22 | CCCn1c(Oc2cccnc2Cl)nc2nc(C3CCCC3)[nH]c2c1=O | 3.6 | – | – | – | –
23 | COc1ccc(CCN(C)CCCC(C#N)(c2ccc(OC)c(OC)c2)C(C)C)cc1OC (stereo not given) | – | – | – | – | remaining at 0.5 h [6]: 78%; remaining at 0.5 h [8]: 68%
24 | CCCn1c(Nc2cccc(C(F)(F)F)c2)nc2nc(C3CCCC3)[nH]c2c1=O | 370 | – | 5 | 27 | –
25 | CCCn1c(Oc2cccc3[nH]ccc23)nc2nc(C3CCCC3)[nH]c2c1=O | 74 | – | – | – | –
26 | CCCn1c(NCCO)nc2nc(C3CCCC3)[nH]c2c1=O | – | 0 | 31 | 5 | inhibition [5]: 36%
27 | CCCn1c(Oc2cccc(C(F)(F)F)c2)nc2nc(C3CCCC3)[nH]c2c1=O | 19 | 35 | 0 | 34 | Ki (Adenosine receptor A1 [4]): 5.9 nM
28 | CCCn1c(Oc2cncc(Cl)c2)nc2nc(C3CCCC3)[nH]c2c1=O | 12 | 76 | 37 | 22 | Ki (Adenosine receptor A1 [4]): 2.2 nM
29 | CCCn1c(OC2CCOC2)nc2nc(C3CCCC3)[nH]c2c1=O (stereo not given) | 59 | – | – | – | –
30 | CCCn1c(NCc2cccc(Cl)c2)nc2nc(C3CCCC3)[nH]c2c1=O | 120 | – | – | – | –
31 | CCCn1c(Nc2cccc(F)c2)nc2nc(C3CCCC3)[nH]c2c1=O | 4500 | – | 16 | 31 | –
32 | CCCn1c(OC2CCN(C)C2)nc2nc(C3CCCC3)[nH]c2c1=O (stereo not given) | > 1000 | – | – | – | –
33 | CCCn1c(NCc2ccc(C(=O)O)cc2)nc2nc(C3CCCC3)[nH]c2c1=O | – | – | 16 | 31 | inhibition [5]: 54%
34 | CCCn1c(Oc2cccc3cc[nH]c23)nc2nc(C3CCCC3)[nH]c2c1=O | 5.5 | 40 | 42 | 25 | Ki (Adenosine receptor A1 [4]): 5.6 nM
35 | CCCn1c(-c2ccc(C(F)(F)F)cc2)nc2nc(C3CCCC3)[nH]c2c1=O | – | 5 | 12 | 0 | inhibition [5]: 70%
36 | CCCn1c(Oc2cccc(OC)c2)nc2nc(C3CCCC3)[nH]c2c1=O | – | – | 70 | 36 | IC50 (Adenosine receptor A3): 430 nM
